From ChEMBL document CHEMBL1124349, “Novel benzodiazepine receptor partial agonists: oxadiazolylimidazobenzodiazepines” (J Med Chem, 1989) come the findings set out here.

As usually defined, the IC50 is the concentration that gives 50% inhibition. Read a low IC50 as greater potency in that assay.

Assay [1] deals with GABA-A receptor; anion channel. The assay can be described thus: Inhibition of radiolabeled antagonist [3H]-Ro- 15-1788 binding to benzodiazepine receptor from rat cortical membranes. Format: cell membranes, Membrane. In a few lines: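 Rat (Sprague–Dawley, 250-300 g) cortical membranes, water-washed and frozen at -20 °C ≥18 h, then washed repeatedly in Krebs/HEPES pH 7.4. Nonspecific binding with 3 μM clonazepam. Filtration, scintillation counting.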

The target of assay [2] is GABA-A receptor; anion channel (Rattus norvegicus) (UniProt O09028+P15431+P18506+P18508+P19969+P20236+P23574+P23576+P28471+P28473+P30191+P62813+P63079+P63138+Q91ZM7+Q9ES14). The assay is described as follows: Ratio of binding affinity to the GABA-A receptor in the presence and absence of GABA. It is filed as protein-complex assay. In a few lines:
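[3H]-Ro 15-1788 displacement in washed rat cortical membranes (Krebs/HEPES pH 7.4, nipecotic acid 10^-4 M, 30 °C, 60 min) run with and without GABA at 0.3 mM. Nonspecific binding was defined by 3 μM clonazepam, and read-out was filtration with scintillation counting. The value is the ratio of the affinities obtained with GABA and without it.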

The compound `Cc1nc(-c2ncn3c2CN(C)C(=O)c2cc(F)ccc2-3)no1` yielded an IC50 in assay [1] of 0.021 µM. In addition, in assay [2], the GABA shift stood at 1.53.
Taken in the same sequence, the figures for `CC(C)c1noc(-c2ncn3c2CN=C(c2ccccc2)c2ccccc2-3)n1` were 0.052 µM and 1.7.
Taken in the same sequence, the figures for `CCCc1nc(-c2ncn3c2CN(C)C(=O)c2c(Cl)cccc2-3)no1` were 0.0038 µM and 1.41.
Consider `CC(C)c1nc(-c2ncn3c2CN=C(c2ccccc2Cl)c2ccccc2-3)no1`, for which the IC50 in assay [1] stood at 0.014 µM. The GABA shift in assay [2] was determined as 1.64.
Taken in the same sequence, the figures for `CCCc1noc(-c2ncn3c2CN=C(c2ccccc2)c2ccccc2-3)n1` were 0.043 µM and 1.8.
Taken in the same sequence, the figures for `CC(C)c1nc(-c2ncn3c2CN(C)C(=O)c2c(Cl)cccc2-3)no1` were 0.0036 µM and 2.37.
For `CCCc1nc(-c2ncn3c2CN(C)C(=O)c2ccccc2-3)no1` the same measures were 0.034 µM and 2.
In turn, `Cc1nc(-c2ncn3c2CN=C(c2ccccc2)c2c(F)cccc2-3)no1` yielded an IC50 in assay [1] of 0.0024 µM. For the same compound, in assay [2], the GABA shift came to 1.68.
For `CCc1nc(-c2ncn3c2CN(C)C(=O)c2c(Cl)cccc2-3)no1` the same measures were 0.0064 µM and 1.12.
For `CC(C)c1noc(-c2ncn3c2CN=C(c2ccccc2Cl)c2cc(Cl)ccc2-3)n1` the same measures were 0.045 µM and 1.81.
For `CC(C)c1nc(-c2ncn3c2CN(C)C(=O)c2c(F)cccc2-3)no1` the same measures were 0.019 µM and 1.97.
`CCCc1nc(-c2ncn3c2CN=C(c2ccccc2)c2c(Cl)cccc2-3)no1` displayed an IC50 in assay [1] of 0.0039 µM. Further, in assay [2], the GABA shift was 1.7.
For `Cc1noc(-c2ncn3c2CN(C)C(=O)c2ccccc2-3)n1` the same measures were 0.067 µM and 1.5.
For `Cc1nc(-c2ncn3c2CN=C(c2ccccc2Cl)c2ccccc2-3)no1` the same measures were 0.0067 µM and 1.35.
For the compound `CCCc1noc(-c2ncn3c2CN(C)C(=O)c2c(Cl)cccc2-3)n1`, in assay [1], the IC50 was determined as 0.006 µM. The GABA shift in assay [2] was 1.53.
For `CCc1noc(-c2ncn3c2CN(C)C(=O)c2c(Cl)cccc2-3)n1` the same measures were 0.0097 µM and 1.43.
Take `CCCc1noc(-c2ncn3c2CN(C)C(=O)c2cc(F)ccc2-3)n1`: in assay [1], the IC50 was 0.042 µM. Besides, the GABA shift in assay [2] amounted to 2.
For `CCCc1nc(-c2ncn3c2CN=C(c2ccccc2)c2c(F)cccc2-3)no1` the same measures were 0.0053 µM and 2.06.
In assay [1], `CCc1noc(-c2ncn3c2CN(C)C(=O)c2ccccc2-3)n1` showed an IC50 of 0.051 µM. In addition, the GABA shift in assay [2] turned out to be 1.79.
For `CCc1nc(-c2ncn3c2CN(C)C(=O)c2c(F)cccc2-3)no1` the same measures were 0.015 µM and 1.44.
Taken in the same sequence, the figures for `CCCc1noc(-c2ncn3c2CN=C(c2ccccc2)c2c(Cl)cccc2-3)n1` were 0.0052 µM and 1.85.
In turn, `CC(C)c1nc(-c2ncn3c2CN=C(c2ccccc2)c2cc(Cl)ccc2-3)no1` returned an IC50 in assay [1] of 0.053 µM. Moreover, in assay [2], the GABA shift is 2.89.
For `CCc1nc(-c2ncn3c2CN=C(c2ccccc2)c2cc(Cl)ccc2-3)no1` the same measures were 0.044 µM and 2.43.
Taken in the same sequence, the figures for `CCCc1nc(-c2ncn3c2CN=C(c2ccccc2)c2cc(Cl)ccc2-3)no1` were 0.045 µM and 2.22.
In turn, `CCc1nc(-c2ncn3c2CN(C)C(=O)c2ccccc2-3)no1` returned an IC50 in assay [1] of 0.022 µM. In assay [2], the GABA shift turned out to be 1.8.
Taken in the same sequence, the figures for `CCc1nc(-c2ncn3c2CN(C)C(=O)c2cc(F)ccc2-3)no1` were 0.027 µM and 1.84.
For `CCc1noc(-c2ncn3c2CN=C(c2ccccc2)c2c(F)cccc2-3)n1`, the IC50 in assay [1] came out at 0.0098 µM. The GABA shift in assay [2] came to 2.31.
The compound `CC(C)c1noc(-c2ncn3c2CN(C)C(=O)c2cc(F)ccc2-3)n1` showed an IC50 in assay [1] of 0.1 µM. The GABA shift in assay [2] came to 1.86.
Taken in the same sequence, the figures for `CCCc1noc(-c2ncn3c2CN(C)C(=O)c2c(F)cccc2-3)n1` were 0.024 µM and 1.94.
Taken in the same sequence, the figures for `Cc1noc(-c2ncn3c2CN=C(c2ccccc2Cl)c2cc(Cl)ccc2-3)n1` were 0.11 µM and 2.28.
For `CC(C)c1nc(-c2ncn3c2CN=C(c2ccccc2)c2c(Cl)cccc2-3)no1` the same measures were 0.0069 µM and 1.82.
In assay [1], `CCc1noc(-c2ncn3c2CN=C(c2ccccc2)c2ccccc2-3)n1` gave an IC50 of 0.019 µM. The GABA shift in assay [2] amounted to 1.2.
In assay [1], `CCc1nc(-c2ncn3c2CN=C(c2ccccc2)c2ccccc2-3)no1` gave an IC50 of 0.016 µM. For the same compound, in assay [2], the GABA shift is 2.11.
Regarding `CCc1noc(-c2ncn3c2CN(C)C(=O)c2c(F)cccc2-3)n1`, in assay [1], the IC50 was found to be 0.042 µM. The GABA shift in assay [2] came to 2.4.
`CCc1noc(-c2ncn3c2CN=C(c2ccccc2Cl)c2cc(Cl)ccc2-3)n1`: the IC50 in assay [1] is 0.025 µM. Also, in assay [2], the GABA shift came to 2.11.
For `O=C(OCC1CC1)c1ncn2c1C1CCN1C(=O)c1c(Cl)cccc1-2` (stereo not given) the same measures were 0.0042 µM and 1.7.
Taken in the same sequence, the figures for `CC(C)c1noc(-c2ncn3c2CN(C)C(=O)c2ccccc2-3)n1` were 0.105 µM and 2.19.
Taken in the same sequence, the figures for `CC(C)(C)OC(=O)c1ncn2c1C1CCCN1C(=O)c1c(Br)cccc1-2` (stereo not given) were 0.0006 µM and 1.34.
For the compound `Cc1nc(-c2ncn3c2CN(C)C(=O)c2ccccc2-3)no1`, the IC50 in assay [1] stood at 0.027 µM. In assay [2], the GABA shift came out at 1.28.
For `Cc1nc(-c2ncn3c2CN=C(c2ccccc2)c2ccccc2-3)no1` the same measures were 0.007 µM and 1.56.
For `Cc1nc(-c2ncn3c2CN=C(c2ccccc2)c2cc(Cl)ccc2-3)no1` the same measures were 0.071 µM and 1.17.
For `CC(C)c1nc(-c2ncn3c2CN=C(c2ccccc2Cl)c2cc(Cl)ccc2-3)no1` the same measures were 0.012 µM and 2.79.
Regarding `CCc1nc(-c2ncn3c2CN=C(c2ccccc2Cl)c2cc(Cl)ccc2-3)no1`, the IC50 in assay [1] turned out to be 0.0094 µM. In assay [2], the GABA shift came to 1.86.
In the case of `Cc1noc(-c2ncn3c2CN=C(c2ccccc2)c2cc(Cl)ccc2-3)n1`, the IC50 in assay [1] stood at 0.18 µM. In assay [2], the GABA shift worked out at 1.84.
The compound `CCCc1nc(-c2ncn3c2CN=C(c2ccccc2Cl)c2ccccc2-3)no1` displayed an IC50 in assay [1] of 0.012 µM. Besides, in assay [2], the GABA shift is 1.68.
Taken in the same sequence, the figures for `CCCc1nc(-c2ncn3c2CN=C(c2ccccc2Cl)c2cc(Cl)ccc2-3)no1` were 0.0082 µM and 1.81.
Taken in the same sequence, the figures for `Cc1noc(-c2ncn3c2CN(C)C(=O)c2c(Cl)cccc2-3)n1` were 0.0081 µM and 1.51.
For `CCc1noc(-c2ncn3c2CN=C(c2ccccc2)c2cc(Cl)ccc2-3)n1` the same measures were 0.16 µM and 2.
For the compound `CCc1noc(-c2ncn3c2CN(C)C(=O)c2cc(Cl)ccc2-3)n1`, the IC50 in assay [1] was 0.6 µM. In addition, the GABA shift in assay [2] worked out at 0.91.
The compound `CCCc1noc(-c2ncn3c2CN=C(c2ccccc2Cl)c2cc(Cl)ccc2-3)n1` returned an IC50 in assay [1] of 0.034 µM. For the same compound, the GABA shift in assay [2] is 2.92.
With `Cc1noc(-c2ncn3c2CN(C)C(=O)c2cc(F)ccc2-3)n1`, the IC50 in assay [1] was determined as 0.05 µM. For the same compound, the GABA shift in assay [2] turned out to be 1.47.
For `CCCc1noc(-c2ncn3c2CN=C(c2ccccc2)c2cc(Cl)ccc2-3)n1` the same measures were 0.12 µM and 2.57.
Taken in the same sequence, the figures for `CC(C)c1noc(-c2ncn3c2CN=C(c2ccccc2Cl)c2ccccc2-3)n1` were 0.031 µM and 1.83.
`CC(C)c1nc(-c2ncn3c2CN=C(c2ccccc2)c2c(F)cccc2-3)no1` gave an IC50 in assay [1] of 0.0061 µM. In addition, the GABA shift in assay [2] is 2.08.
For `CCc1noc(-c2ncn3c2CN(C)C(=O)c2cc(F)ccc2-3)n1` the same measures were 0.105 µM and 2.34.
As for `Cc1noc(-c2ncn3c2CN=C(c2ccccc2)c2c(Cl)cccc2-3)n1`, the IC50 in assay [1] came out at 0.0034 µM. In addition, the GABA shift in assay [2] was determined as 1.67.
In the case of `CC(C)c1noc(-c2ncn3c2CN=C(c2ccccc2)c2cc(Cl)ccc2-3)n1`, the IC50 in assay [1] came to 0.12 µM. Moreover, the GABA shift in assay [2] was 1.06.
For `CC(C)c1nc(-c2ncn3c2CN=C(c2ccccc2)c2ccccc2-3)no1` the same measures were 0.018 µM and 2.57.
Taken in the same sequence, the figures for `CC(C)c1nc(-c2ncn3c2CN(C)C(=O)c2ccccc2-3)no1` were 0.053 µM and 2.4.
For `CCCc1nc(-c2ncn3c2CN(C)C(=O)c2c(F)cccc2-3)no1` the same measures were 0.014 µM and 1.7.
Take `CC(C)c1noc(-c2ncn3c2CN=C(c2ccccc2)c2c(F)cccc2-3)n1`: the half-maximal inhibitory concentration (IC50) in assay [1] was found to be 0.0014 µM. Also, in assay [2], the GABA shift was 2.03.
In turn, `CC(C)c1nc(-c2ncn3c2CN(C)C(=O)c2cc(F)ccc2-3)no1` showed an IC50 in assay [1] of 0.043 µM. The GABA shift in assay [2] came to 2.76.
For `CC(C)c1noc(-c2ncn3c2CN=C(c2ccccc2)c2c(Cl)cccc2-3)n1` the same measures were 0.0072 µM and 1.91.
Taken in the same sequence, the figures for `Cc1nc(-c2ncn3c2CN(C)C(=O)c2c(Cl)cccc2-3)no1` were 0.0034 µM and 1.18.
For `CC(C)c1noc(-c2ncn3c2CN(C)C(=O)c2c(F)cccc2-3)n1` the same measures were 0.067 µM and 2.31.
